In publication PMC7114156 (Antiviral Research, 2009):
Marks after values point to notes of the source that are not given here.

Legend:
HPV-31 = test: HPV DNA by qPCR in CIN612 cells; format: cell-based
W12 cells = test: mRNA measurement by RT-qPCR in W12 cells; format: cell-based, human; details: W12 cells
How it was run: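 RNA was taken 0, 24 and 48 h after adding test compound; W12 cells were grown in 75 cm² flasks and washed in chilled PBS. 546 Pathway Set genes were run in quadruplicate by RT-qPCR: 10 μl reactions, primers 900 nM, probes 100 nM final. Ct was normalised to GAPDH, with dCt = Ct(control) − Ct(treated) and a two-sided t-test. Fold change was F = 2^dCt where p ≤ 0.05.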

[1] = 10 nM, 24 h, not significantly different from 1

O=C(N[C@@H]1CCCc2c1[nH]c1ccc(Cl)cc21)c1ccccn1 [GSK983, N-[(1R)-6-Chloro-2,3,4,9-tetrahydro-1H-carbazol-1-yl]-2-pyridinecarboxamide]
Imax, HPV DNA, qPCR (HPV-31; CIN612, HPV type 31): 86 ± 1%
Selectivity index (HPV-31; HPV DNA qPCR in CIN612 vs HKC): 16,600 ± 5,000
EC50 (HPV-31; read-out: K, HPV DNA, qPCR): 2.4 ± 0.1 nM
Expression of IFI6, IFI44 and IRF9 (W12 cells): strongly induced
Fold increase due to GSK983, CPT1B mRNA (W12 cells; 10 nM, 24 h): 2.2 fold
Fold increase due to GSK983, IFI16 mRNA (W12 cells; 10 nM, 24 h): 5.2 fold
Fold increase due to GSK983, IFI44 mRNA (W12 cells; 10 nM, 24 h): 2.9 fold
Fold increase due to GSK983, IFIT1 mRNA (W12 cells; 10 nM, 24 h): 2.6 fold
Fold increase due to GSK983, ISG15 mRNA (W12 cells; 10 nM, 24 h): 2.5 fold
Fold increase due to GSK983, OAS2 mRNA (W12 cells; 10 nM, 24 h): 2.1 fold
Fold increase due to GSK983, OASL mRNA (W12 cells; 10 nM, 24 h): 1.8 fold
Fold increase due to GSK983, TNFSF10 mRNA (W12 cells; 10 nM, 24 h): 3.7 fold
Fold increase due to GSK983, CCL5 mRNA (W12 cells; [1]): 7.9 ^b fold
Fold increase due to GSK983, COL10A1 mRNA (W12 cells; [1]): 0.8 ^b fold
Fold increase due to GSK983, CSF2 mRNA (W12 cells; [1]): 1.5 ^b fold
Fold increase due to GSK983, DCN mRNA (W12 cells; [1]): 1.5 ^b fold
Fold increase due to GSK983, DMPK mRNA (W12 cells; [1]): 0.9 ^b fold
Fold increase due to GSK983, ERN2 mRNA (W12 cells; [1]): 0.7 ^b fold
Fold increase due to GSK983, FMOD mRNA (W12 cells; [1]): 1.0 ^b fold
Fold increase due to GSK983, IFI6 mRNA (W12 cells; [1]): 1.1 ^b fold
Fold increase due to GSK983, IL6 mRNA (W12 cells; [1]): 2.5 ^b fold
Fold increase due to GSK983, IL8 mRNA (W12 cells; [1]): 1.8 ^b fold
Fold increase due to GSK983, IRF9 mRNA (W12 cells; [1]): 1.0 ^b fold
Fold increase due to GSK983, LIFR mRNA (W12 cells; [1]): 2.1 ^b fold
Fold increase due to GSK983, LRP1 mRNA (W12 cells; [1]): 1.2 ^b fold
Fold increase due to GSK983, NR1H3 mRNA (W12 cells; [1]): 0.6 ^b fold
Fold increase due to GSK983, OAS1 mRNA (W12 cells; [1]): 1.1 ^b fold
Fold increase due to GSK983, SNAP25 mRNA (W12 cells; [1]): 1.2 ^b fold
Fold increase due to GSK983, TLR5 mRNA (W12 cells; [1]): 1.9 ^b fold
Fold increase due to GSK983, CCL5 mRNA (W12 cells; 10 nM, 48 h): 41.5 fold
Fold increase due to GSK983, CEL mRNA (W12 cells; 10 nM, 48 h): 14.1 fold
Fold increase due to GSK983, COL10A1 mRNA (W12 cells; 10 nM, 48 h): 2.0 fold
Fold increase due to GSK983, CPT1B mRNA (W12 cells; 10 nM, 48 h): 2.2 fold
Fold increase due to GSK983, CSF2 mRNA (W12 cells; 10 nM, 48 h): 1.7 fold
Fold increase due to GSK983, DCN mRNA (W12 cells; 10 nM, 48 h): 2.1 fold
Fold increase due to GSK983, DMPK mRNA (W12 cells; 10 nM, 48 h): 2.1 fold
Fold increase due to GSK983, ERN2 mRNA (W12 cells; 10 nM, 48 h): 2.6 fold
Fold increase due to GSK983, FMOD mRNA (W12 cells; 10 nM, 48 h): 1.5 fold
Fold increase due to GSK983, IFI6 mRNA (W12 cells; 10 nM, 48 h): 2.2 fold
Fold increase due to GSK983, IFI16 mRNA (W12 cells; 10 nM, 48 h): 1.6 fold
Fold increase due to GSK983, IFI44 mRNA (W12 cells; 10 nM, 48 h): 2.7 fold
Fold increase due to GSK983, IFIT1 mRNA (W12 cells; 10 nM, 48 h): 2.0 fold
Fold increase due to GSK983, IL6 mRNA (W12 cells; 10 nM, 48 h): 1.8 fold
Fold increase due to GSK983, IL8 mRNA (W12 cells; 10 nM, 48 h): 1.4 fold
Fold increase due to GSK983, IRF3 mRNA (W12 cells; 10 nM, 48 h): 1.3 fold
Fold increase due to GSK983, ISG15 mRNA (W12 cells; 10 nM, 48 h): 3.0 fold
Fold increase due to GSK983, LIFR mRNA (W12 cells; 10 nM, 48 h): 1.5 fold
Fold increase due to GSK983, LRP1 mRNA (W12 cells; 10 nM, 48 h): 3.5 fold
Fold increase due to GSK983, NR1H3 mRNA (W12 cells; 10 nM, 48 h): 1.8 fold
Fold increase due to GSK983, OAS1 mRNA (W12 cells; 10 nM, 48 h): 1.7 fold
Fold increase due to GSK983, OAS2 mRNA (W12 cells; 10 nM, 48 h): 1.8 fold
Fold increase due to GSK983, OASL mRNA (W12 cells; 10 nM, 48 h): 2.2 fold
Fold increase due to GSK983, SNAP25 mRNA (W12 cells; 10 nM, 48 h): 3.7 fold
Fold increase due to GSK983, TLR5 mRNA (W12 cells; 10 nM, 48 h): 1.7 fold
Fold increase due to GSK983, TNFSF10 mRNA (W12 cells; 10 nM, 48 h): 1.8 fold
Fold increase due to GSK983, CCL5 mRNA (W12 cells; 100 nM, 24 h): 3.1 fold
Fold increase due to GSK983, CEL mRNA (W12 cells; 100 nM, 24 h): 3.0 fold
Fold increase due to GSK983, COL10A1 mRNA (W12 cells; 100 nM, 24 h): 3.6 fold
Fold increase due to GSK983, CPT1B mRNA (W12 cells; 100 nM, 24 h): 3.2 fold
Fold increase due to GSK983, CSF2 mRNA (W12 cells; 100 nM, 24 h): 3.7 fold
